Assay [1] in a line: Cytotoxicity against DG75 cells after 120 hrs by MTT assay. Format: cell-based. The conditions noted are these: Homo sapiens, DG-75, 120 h. Put shortly: (§1)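 KSHV-positive PEL lines (BC2, BC3) and herpesvirus-negative B-lymphoma DG75 exposed to varying nucleoside concentrations for 120 h, then cell viability assay; OD 560 nm, untreated cells of each line set as 100%. Six replicate wells per experiment; IC50 as mean ± SD of three separate experiments.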

Assay [2] deals with Human gammaherpesvirus 8. The experiment in a line: Cytotoxicity against Kaposi's sarcoma-associated herpesvirus infected BC3 cells after 120 hrs by MTT assay. In kind it is functional, organism-based. The note with it: Human gammaherpesvirus 8, BC-3, 120 h. Put shortly:
as §1
For orientation: Tetrazolium assays rely on reduction of a dye to a coloured formazan, in cell work by metabolically active cells.

Assay [3] relates to Human gammaherpesvirus 8. The experiment in a line: Cytotoxicity against Kaposi's sarcoma-associated herpesvirus infected BC2 cells after 120 hrs by MTT assay. In kind it is functional, organism-based. The conditions noted are these: Human gammaherpesvirus 8, BC-2, 120 h. Put shortly:
as §1

The subject of assay [4] is Human gammaherpesvirus 8. Briefly: Cytotoxicity against Kaposi's sarcoma-associated herpesvirus infected BC3 cells in presence of 50 uM adenosine after 72 hrs. In kind it is functional, organism-based. The conditions noted are these: BC-3. The procedure, abridged:
(§2)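 BC3 cells seeded at 10⁴ cells/mL, given graded compound concentrations plus one common nucleoside (final 50 µM) added simultaneously, in triplicate; 3 days (72 h) at 37 °C, humidified 5% CO₂; growth inhibition read by MTT assay.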

Another assay relates to BC-3. The experiment in a line: Inhibition of RNA synthesis in KSHV infected BC3 cells assessed as [3H]guanosine incorporation after 1 hr. Format: functional, Homo sapiens. The procedure, abridged: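 BC3 cells (2.5 × 10⁵ cells/mL) cultured 24 h, then compound added for 1 h; before harvest, 30 min pulse label with [³H]thymidine for DNA or tritiated ribonucleoside for RNA (guanosine in text, uridine in legend); synthesis measured as radiolabel incorporation.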

The test system of assay [5] is Human gammaherpesvirus 8. The experiment in a line: Cytotoxicity against Kaposi's sarcoma-associated herpesvirus infected BC3 cells in presence of 50 uM thymidine after 72 hrs. In kind it is functional, organism-based. The conditions noted are these: BC-3. Put shortly:
as §2

We go through eleven compounds from ChEMBL document CHEMBL1147135, “9-(2-C-Cyano-2-deoxy-beta-D-arabino-pentofuranosyl)guanine, a potential antitumor agent against B-lymphoma infected with Kaposi's sarcoma-associated herpesvirus” (J Med Chem, 2007).

The structures appear in SMILES notation. Active and inactive are the calls of the source. The calls are words filed in the database; no cut-off is given here.

In general, IC50 refers to the concentration needed to halve the response being measured. Read a low IC50 as greater potency. As for `N#C[C@H]1[C@H](O)[C@@H](CO)O[C@H]1n1ccc(N)nc1=O` [TAS-109], the IC50 in assay [1] came to 0.21 µM; with Human gammaherpesvirus 8 [2], 0.23 µM; with Human gammaherpesvirus 8 [3] it was 0.13 µM.

Take `Nc1nc2c(ncn2COCCO)c(=O)[nH]1` [ACYCLOVIR]: the half-maximal inhibitory concentration (IC50) (in assay [1]; in the assay with Human gammaherpesvirus 8 [2]; in the assay on Human gammaherpesvirus 8 [3]) was more than 100 µM each time.

For `O=c1[nH]c(=O)n([C@H]2C[C@H](O)[C@@H](CO)O2)cc1/C=C/Br` [BRIVUDINE], the IC50 (in assay [1]; in the assay with Human gammaherpesvirus 8 [2]; with Human gammaherpesvirus 8 [3]) was more than 15 µM throughout.

Turning to `COc1nc(N)nc2c1ncn2[C@@H]1O[C@H](CO)[C@@H](O)[C@@H]1C#N`, the IC50 is more than 15 µM in assay [1], 0.79 µM in the assay with Human gammaherpesvirus 8 [2] and 1.51 µM in the assay with Human gammaherpesvirus 8 [3].

In the case of `N#C[C@H]1[C@H](O)[C@@H](CO)O[C@H]1n1cnc2c(Cl)nc(N)nc21`, the IC50 in assay [1] was more than 15 µM; with Human gammaherpesvirus 8 [2], 1.48 µM; with Human gammaherpesvirus 8 [3] it was 1.73 µM.

By Inhibition is commonly meant the share of the control response that was lost under treatment. As for `N#C[C@H]1[C@H](O)[C@@H](CO)O[C@H]1n1cnc2c(O)nc(N)nc21`, the outcome in the assay with Human gammaherpesvirus 8 [4] and with Human gammaherpesvirus 8 [5] was inactive. Also, the figures for the concentration for half-maximal inhibition (IC50) (in assay [1]; in the assay on Human gammaherpesvirus 8 [2]; in the assay with Human gammaherpesvirus 8 [3]) were more than 15 µM, 1.14 µM and 7.61 µM, respectively. In addition, the Inhibition with BC-3 worked out at 80%.

Consider `N#C[C@H]1[C@H](O)[C@@H](CO)O[C@H]1n1cnc2c(N)ncnc21`, for which the half-inhibitory concentration (IC50) (in assay [1]; in the assay with Human gammaherpesvirus 8 [2]; in the assay on Human gammaherpesvirus 8 [3]) was more than 15 µM each time.

On to `N#C[C@H]1[C@H](O)[C@@H](CO)O[C@H]1n1cnc2cnc(N)nc21`, for which the IC50 (in assay [1]; in the assay with Human gammaherpesvirus 8 [2]; in the assay on Human gammaherpesvirus 8 [3]) was more than 15 µM each time.

As to `N#C[C@@H]1[C@H](O)[C@@H](CO)O[C@H]1n1cnc2c(=O)[nH]c(N)nc21`, the concentration for half-maximal inhibition (IC50) in assay [1] is more than 15 µM; in the assay on Human gammaherpesvirus 8 [2] it was 1.73 µM; with Human gammaherpesvirus 8 [3], 2.61 µM.

As to `Nc1nc2c(ncn2COC(CO)CO)c(=O)[nH]1` [GANCICLOVIR], the half-inhibitory concentration (IC50) was more than 100 µM in assay [1], 70 µM in the assay with Human gammaherpesvirus 8 [2] and 81 µM in the assay with Human gammaherpesvirus 8 [3].

Take `N#C[C@H]1[C@H](O)[C@@H](CO)O[C@H]1n1cnc2c(N)nc(N)nc21`: the IC50 in assay [1] was more than 15 µM; in the assay with Human gammaherpesvirus 8 [2], 0.47 µM; in the assay with Human gammaherpesvirus 8 [3] it was 1.56 µM.
